Experimental data from ChEMBL document CHEMBL1122631, “2,3,4,4a,5,9b-Hexahydro-1H-indeno[1,2-b]pyridines: potential antidepressants” (J Med Chem, 1984).

How the values were obtained:
[1] = Acute toxicity in mice, after intraperitoneal administration.; assay type: organism-based; conditions: mouse, in vivo, ip
How it was run: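 Mice, groups of 10, given compound suspended in 1% methylcellulose ip at 10 mL/kg, then housed with food and water ad libitum. Observed hourly up to 6 h; deaths recorded at 24 and 48 h.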

[2] = system: Mus musculus; experiment: Prevention of tetrabenazine (TBZ)-induced ptosis in mice after intraperitoneal administration.; assay type: functional, organism-based
How it was run: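 Mice given compound ip in 1% methylcellulose (10 mL/kg), 30 min before tetrabenazine 40 mg/kg base ip; solvent+TBZ control per test. Ptosis scored 30 min after TBZ (+1 min) as 100/50/0% (closed/half/open), not normalized.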

| Compound | LD50 [1] [mg/kg] | ED50 [2] |
| --- | --- | --- |
| COc1cc2c(cc1OC)[C@@H]1[C@@H](CCCN1C)[C@H]2c1ccccc1 | 70 | No activity detected up to a dose of 1/5 LD50 ip in mice |
| CC(C)c1ccc([C@@H]2c3cc(O)ccc3[C@H]3NCCC[C@@H]23)cc1 | 50 | No activity detected up to a dose of 1/5 LD50 ip in mice |
| Nc1ccc([C@H]2c3cc(O)ccc3[C@H]3NCCC[C@@H]23)cc1 | 85 | No activity detected up to a dose of 1/5 LD50 ip in mice |
| Cc1ccc([C@H]2c3ccccc3[C@H]3NCCC[C@@H]23)cc1N | 45 | No activity detected up to a dose of 1/5 LD50 ip in mice |
| c1ccc([C@H]2c3ccccc3[C@H]3NCCC[C@@H]23)cc1 | 50 | No activity detected up to a dose of 1/5 LD50 ip in mice |
| COc1ccc2c(c1)[C@H](c1ccc(N(C)C)cc1)[C@@H]1CCCN[C@H]21 | 48 | No activity detected up to a dose of 1/5 LD50 ip in mice |
| Cc1ccccc1[C@H]1c2ccccc2[C@H]2NCCC[C@@H]12 | 52 | No activity detected up to a dose of 1/5 LD50 ip in mice |
| FC(F)(F)c1ccccc1[C@H]1c2ccccc2[C@H]2NCCC[C@@H]12 | 24 | No activity detected up to a dose of 1/5 LD50 ip in mice |
| COc1ccc2c(c1)[C@H](c1ccc(N)cc1)[C@@H]1CCCN[C@H]21 | 50 | No activity detected up to a dose of 1/5 LD50 ip in mice |
| CN(C)c1ccc([C@@H]2c3cc(O)ccc3[C@H]3NCCC[C@@H]23)cc1 | 159 | No activity detected up to a dose of 1/5 LD50 ip in mice |
| COc1ccc2c(c1)[C@@H](c1ccc(C)cc1)[C@@H]1CCCN(C)[C@H]21 | 67 | No activity detected up to a dose of 1/5 LD50 ip in mice |
| Cc1ccc([C@@H]2c3cc(O)ccc3[C@@H]3[C@H]2CCCN3C)cc1 | 187 | No activity detected up to a dose of 1/5 LD50 ip in mice |
| Cc1ccc([C@H]2c3ccccc3[C@@H]3[C@H]2CCCN3C)cc1 | < 1 | No activity detected up to a dose of 1/5 LD50 ip in mice |
| CN1CCC[C@H]2[C@@H](c3ccc(F)cc3)c3ccccc3[C@H]21 | 22 | No activity detected up to a dose of 1/5 LD50 ip in mice |
| Cc1cccc([C@H]2c3ccccc3[C@@H]3[C@H]2CCCN3C)c1 | 5 | No activity detected up to a dose of 1/5 LD50 ip in mice |
| CC(C)c1ccc([C@H]2c3cc(O)ccc3[C@H]3NCCC[C@@H]23)cc1 | 90 | No activity detected up to a dose of 1/5 LD50 ip in mice |
| Fc1ccc([C@H]2c3ccccc3[C@H]3NCCC[C@@H]23)cc1 | 61 | No activity detected up to a dose of 1/5 LD50 ip in mice |
| COc1cc2c(cc1OC)[C@H]1NCCC[C@H]1[C@H]2c1ccc(N)cc1 | 94 | No activity detected up to a dose of 1/5 LD50 ip in mice |
| COc1ccc2c(c1)[C@H](c1ccc(C)cc1)[C@@H]1CCCN(C)[C@H]21 | 6 | No activity detected up to a dose of 1/5 LD50 ip in mice |
| CCCN1CCC[C@H]2[C@@H](c3ccccc3)c3ccccc3[C@H]21 | 90 | No activity detected up to a dose of 1/5 LD50 ip in mice |
| CN(C)c1ccc([C@H]2c3cc(O)ccc3[C@H]3NCCC[C@@H]23)cc1 | 67 | No activity detected up to a dose of 1/5 LD50 ip in mice |
| CN1CCC[C@H]2[C@@H](c3ccccc3)c3ccccc3[C@H]21 | 36 | No activity detected up to a dose of 1/5 LD50 ip in mice |
| Fc1ccccc1[C@H]1c2ccccc2[C@H]2NCCC[C@@H]12 | 71 | No activity detected up to a dose of 1/5 LD50 ip in mice |
